Reference: ChEMBL document CHEMBL3616462, “Synthesis and antiviral activity of maleopimaric and quinopimaric acids' derivatives” (Bioorg Med Chem, 2015)

Columns and labels:
[1] = Cytotoxicity against Influenza A virus (A/Brisbane/10/2007(H3N2)) infected MDCK cells; format: cell-based, Canis lupus familiaris; details: dog
human papillomavirus 11 = assay: Antiviral activity against HPV11 infected in PHK cells epithelial raft cultures by standard AACF screening assay; format: functional, organism-based; details: human papillomavirus 11, PHK
rhinovirus A2 = assay: Antiviral activity against human rhinovirus 2 infected in MDCK cells; format: functional, organism-based; details: Rhinovirus A
[2] = Antiviral activity against Influenza A virus (A/Viet Nam/1203/2004(H5N1)) infected in MDCK cells; format: functional, cell-based
[3] = Selectivity index, ratio of CC50 for Influenza A virus (A/Brisbane/10/2007(H3N2)) infected MDCK cells to EC50 for antiviral activity against Influenza A virus (A/Brisbane/10/2007(H3N2)); format: toxicity, cell-based; details: dog; read-out: Ratio CC50/EC50
[4] = Selectivity index, ratio of toxicity against human Huh7ET cells assessed as reduction in beta-actin RNA levels at 20 uM to antiviral activity against HCV infected in human Huh7ET cells assessed as reduction in HCV RNA-derived luciferase activity at 20 uM by luciferase reporter gene assay; format: cell-based, Huh-7; details: read-out: Selectivity Index
Method in brief: (§1)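 HCV RNA replicon assay in Huh7 ET cells. Compounds were added in triplicate at a single concentration of 20 µM. Antiviral activity was read as HCV RNA-derived luciferase signal, expressed as % of control. Toxicity was read as β-actin RNA, % of control. SI = toxicity/antiviral activity. Interferon-α (2 IU/mL) was the positive control.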

[5] = Cytotoxicity against Influenza A virus (A/Viet Nam/1203/2004(H5N1)) infected MDCK cells; format: cell-based, Canis lupus familiaris; details: dog
[6] = Cytotoxicity against Influenza A virus (A/California/07/2009(H1N1)) infected MDCK cells; format: cell-based, Canis lupus familiaris; details: dog
[7] = Toxicity against human Huh7ET cells assessed as reduction in beta-actin RNA levels at 20 uM; format: cell-based, Huh-7; details: Huh7ET cells, values are per cent of control
Method in brief: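 HCV RNA replicon assay in Huh7 ET cells. Compounds were added in triplicate at a single concentration of 20 µM. Cytotoxicity was read as β-actin RNA as % of control, alongside HCV RNA-derived luciferase activity. Interferon-α (2 IU/mL) was the positive control.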

[8] = Selectivity index, ratio of CC50 for Influenza A virus (A/California/07/2009(H1N1)) infected MDCK cells to EC50 for antiviral activity against Influenza A virus H1N1 (A/California/07/2009(H1N1)) infected in MDCK cells; format: toxicity, cell-based; details: dog; read-out: Ratio CC50/EC50
[9] = Selectivity index, ratio of CC50 for Influenza A virus (A/Viet Nam/1203/2004(H5N1)) infected MDCK cells to EC50 for antiviral activity against Influenza A virus (A/Viet Nam/1203/2004(H5N1)) infected in MDCK cells; format: toxicity, cell-based; details: dog; read-out: Ratio CC50/EC50
[10] = Cytotoxicity against Adenovirus Chicago 65089 infected human A549 cells; format: cell-based; details: A549 cells infected with Adenovirus Chicago 65089
Method in brief: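 Respiratory-virus panel screen on A-549 cells, with compounds supplied as DMSO solutions. CC50 is the cell inhibitory concentration at the 50% endpoint, in µM.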

[11] = Selectivity index, ratio of CC50 for Adenovirus Chicago 65089 infected human A549 cells to EC50 for antiviral activity against Adenovirus Chicago 65089 infected in human A549 cells; format: toxicity, cell-based; details: A549 cells infected with Adenovirus Chicago 65089, read-out: Ratio CC50/EC50
[12] = Antiviral activity against Influenza A virus (A/California/07/2009(H1N1)) infected in MDCK cells; format: functional, cell-based
[13] = Selectivity index, ratio of CC50 for Influenza B virus (B/Florida/4/2006) infected MDCK cells to EC50 for antiviral activity against Influenza B virus (B/Florida/4/2006) in MDCK cells; format: toxicity, cell-based; details: dog; read-out: Ratio CC50/EC50
[14] = Cytotoxicity against SARS coronavirus Urbani infected African green monkey Vero 76 cells; format: cell-based; details: chlorocebus sabaeus, Vero 76 cells infected with SARS coronavirus Urbani
[15] = Selectivity index, ratio of CC50 for HPV11 infected PHK cells epithelial raft cultures by standard AACF screening assay to EC50 for HPV11 infected in PHK cells epithelial raft cultures by standard AACF screening assay
unidentified adenovirus = assay: Antiviral activity against Adenovirus Chicago 65089 infected in human A549 cells; format: functional, organism-based; details: Chicago 65089, A549
[16] = Selectivity index, ratio of CC50 for human rhinovirus 2 infected MDCK cells to EC50 for antiviral activity against human rhinovirus 2 infected in MDCK cells; format: toxicity, cell-based; details: dog, MDCK cells infected with human rhinovirus 2; read-out: Ratio CC50/EC50
Hepatitis B virus = assay: Antiviral activity against HBV infected in human HepG2(2.2.15) cells; format: functional, organism-based
Method in brief: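 Primary anti-HBV screen in confluent 2.2.15 cells, run alongside a toxicity assay in the same cells. Compounds were supplied as DMSO solutions.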

Influenza B virus = assay: Antiviral activity against Influenza B virus (B/Florida/4/2006) in MDCK cells; format: functional, cell-based; details: B/Florida/4/2006, MDCK
[17] = Cytotoxicity against human rhinovirus 2 infected MDCK cells; format: cell-based, Canis lupus familiaris; details: dog, MDCK cells infected with human rhinovirus 2
[18] = Cytotoxicity against HBV infected human HepG2(2.2.15) cells; format: cell-based; details: HBV infected HepG2(2.2.15) cells
Method in brief: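 Toxicity was measured on confluent 2.2.15 cells alongside the primary anti-HBV assay. CC50 is given in µM.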

[19] = Antiviral activity against Influenza A virus (A/Brisbane/10/2007(H3N2)) infected in MDCK cells; format: functional, cell-based
[20] = Antiviral activity against SARS coronavirus Urbani infected in African green monkey Vero 76 cells; format: functional, cell-based; details: Severe acute respiratory syndrome-related coronavirus
[21] = Cytotoxicity against Influenza B virus (B/Florida/4/2006) infected MDCK cells; format: cell-based, Canis lupus familiaris; details: dog
[22] = Cytotoxicity against HPV11 infected PHK cells epithelial raft cultures by standard AACF screening assay; format: cell-based; details: human
Hepatitis C virus = assay: Antiviral activity against HCV infected in human Huh7ET cells assessed as reduction in HCV RNA-derived luciferase activity at 20 uM by luciferase reporter gene assay; format: functional, Hepacivirus hominis; details: Huh-7; method in brief: as §1
[23] = Selectivity index, ratio of CC50 for ARS coronavirus Urbani infected African green monkey Vero 76 cells to EC50 for antiviral activity against ARS coronavirus Urbani infected in African green monkey Vero 76 cells; format: toxicity, cell-based; details: Vero 76 cells infected with SARS coronavirus Urbani, read-out: Ratio CC50/EC50

| SMILES | EC50 (human papillomavirus 11) | EC50 (rhinovirus A2) | EC50 [2] | selectivity ratio at 20 µM [4] | CC50 [5] | response, % of control at 20 µM [7] | selectivity ratio [9] | CC50 [10] | selectivity ratio [13] | CC50 [14] | Ratio CC50/EC50 [15] | EC50 (unidentified adenovirus) | EC50 (Hepatitis B virus) | EC90 (Hepatitis B virus) | EC50 (Influenza B virus) | CC50 [17] | CC50 [18] | EC50 [20] | CC50 [21] | CC50 [22] | other results |
| --- | --- | --- | --- | --- | --- | --- | --- | --- | --- | --- | --- | --- | --- | --- | --- | --- | --- | --- | --- | --- | --- |
| COC(=O)[C@H]1[C@@H](C(=O)OC)C2(C(=O)OC)CC[C@@H]3[C@](C)(CCC[C@@]3(C)C(=O)OC)[C@H]2C[C@H]1C(=O)C(C)C (stereo partly specified) | > 50 µM | 32 µM | 3.2 µM | < 1 | 3.3 µM | 88.1% | 1 | 32 µM | 1.1 | 30 µM | 30 | 32 µM | > 10 µM | > 10 µM | 3.2 µM | 32 µM | 189 µM | > 30 µM | 3.5 µM | < 50 µM | CC50 [1]: 33 µM; selectivity ratio [3]: 1; CC50 [6]: 33 µM; selectivity ratio [8]: 1; selectivity ratio [11]: 1; EC50 [12]: 32 µM; selectivity ratio [16]: 1; EC50 [19]: 32 µM; inhibition at 20 µM (Hepatitis C virus): 0.6% |
| COC(=O)[C@H](C)NC(=O)[C@]1(C)CCC[C@]2(C)[C@H]3C[C@H]4C(C(C)C)=C[C@]3(CC[C@H]21)[C@@H]1C(=O)CCC(=O)[C@@H]14 | < 25 µM | > 25 µM | 31 µM | > 1 | 33 µM | 54% | 1.1 | 47 µM | 1.5 | 32 µM | 20 | > 47 µM | > 10 µM | > 10 µM | 22 µM | 25 µM | 86 µM | 30 µM | 33 µM | < 25 µM | selectivity ratio [23]: 1.1; inhibition at 20 µM (Hepatitis C virus): 60.8% |
